ChEMBL document CHEMBL1955854, “New retinoid derivatives as back-ups of Adarotene” (Bioorg Med Chem, 2012)

Key:
[1] = Chemical stability in aqueous buffer containing 5% DMSO and 5% tween 80 at pH 7.4 assessed as compound recovery in anoxic conditions after 24 hrs by UPLC analysis; format: physicochemical; conditions: read-out: Stability
Summary of the method: (§1)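 Stability at 37 °C in aqueous buffer with 5% DMSO and 5% Tween 80 at pH 1.2, 6.8 or 7.4; percent recovery by HPLC/UPLC on BEH C18 column, water+0.1% TFA/acetonitrile gradient from 40% to 95% acetonitrile over 8 min, room temperature.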

A-431 [2] = assay: Antitumor activity against human A431 cells xenografted in nude CD1 mouse assessed as tumor volume inhibition at 37 mg/kg, iv administered qd 3 times per week for 2 weeks relative to control; format: functional; conditions: A-431, 336 h, read-out: TGI
Summary of the method: (§2)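 CD1 nude mice given s.c. right-flank NCI-H460 (3 × 10⁶) or A431 (5 × 10⁶) cells from culture on day 0; eight mice per group. Dosing began day 3 at ~50 mm³ tumors; vehicle 10% DMSO, 9% HPBCD, 14.4% PEG1000 in water. Diameters taken biweekly by caliper; mice weighed daily, maximum BWL% reported; Mann–Whitney versus vehicle.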

Mus musculus [3] = assay: Toxicity in nude CD1 mouse xenografted with human A431 cells assessed as body weight loss at 37 mg/kg, iv administered qd 3 times per week for 2 weeks; format: organism-based, A-431; parameters: dose 37 mg/kg, route intravenous; conditions: in vivo, 336 h; summary of the method: as §2
A-431 [4] = assay: Antiproliferative activity against human A431 cells incubated for 24 hrs drug exposure measured after 48 hrs of recovery by sulforhodamine B assay; format: functional, cell-based
NCI-H460 [5] = assay: Antitumor activity against human NCI-H460 cells xenografted in nude CD1 mouse assessed as tumor volume inhibition at 18 mg/kg, iv administered qd 3 times per week for 2 weeks relative to control; format: functional; conditions: NCI-H460, 336 h, read-out: TGI; summary of the method: as §2
Mus musculus [6] = assay: Toxicity in nude CD1 mouse xenografted with human A431 cells assessed as body weight loss at 10 mg/kg, iv administered qd 3 times per week for 2 weeks; format: organism-based, A-431; parameters: dose 10 mg/kg, route intravenous; conditions: in vivo, 336 h; summary of the method: as §2
[7] = Chemical stability in aqueous buffer containing 5% DMSO and 5% tween 80 at pH 1.2 assessed as compound recovery in anoxic conditions after 3 hrs by UPLC analysis; format: physicochemical; conditions: read-out: Stability; summary of the method: as §1
[8] = Chemical stability in aqueous buffer containing 5% DMSO and 5% tween 80 at pH 6.8 assessed as compound recovery in anoxic conditions after 6 hrs by UPLC analysis; format: physicochemical; conditions: read-out: Stability; summary of the method: as §1
[9] = Chemical stability in aqueous buffer containing 5% DMSO and 5% tween 80 at pH 6.8 assessed as compound recovery in anoxic conditions after 24 hrs by UPLC analysis; format: physicochemical; conditions: read-out: Stability; summary of the method: as §1
Mus musculus [10] = assay: Toxicity in nude CD1 mouse xenografted with human NCI-H460 NSCLC cells assessed as body weight loss at 18 mg/kg, iv administered qd 3 times per week for 2 weeks; format: organism-based; parameters: dose 18 mg/kg, route intravenous; conditions: in vivo, 336 h; summary of the method: as §2
[11] = Solubility in water; format: physicochemical; conditions: buffer
NCI-H460 [12] = assay: Antiproliferative activity against human NCI-H460 cells incubated for 24 hrs drug exposure measured after 48 hrs of recovery by sulforhodamine B assay; format: functional, cell-based
A-431 [13] = assay: Antitumor activity against human A431 cells xenografted in nude CD1 mouse assessed as tumor volume inhibition at 10 mg/kg, iv administered qd 3 times per week for 2 weeks relative to control; format: functional; conditions: A-431, 336 h, read-out: TGI; summary of the method: as §2
[14] = Chemical stability in aqueous buffer containing 5% DMSO and 5% tween 80 at pH 7.4 assessed as compound recovery in anoxic conditions after 6 hrs by UPLC analysis; format: physicochemical; conditions: read-out: Stability; summary of the method: as §1
[15] = Toxicity in iv dosed nude CD1 mouse xenografted with human A431 cells assessed as mortality administered qd 3 times per week for 2 weeks; format: organism-based, A-431; conditions: in vivo
[16] = Chemical stability in aqueous buffer containing 5% DMSO and 5% tween 80 at pH 1.2 assessed as compound recovery in anoxic conditions after 12 hrs by UPLC analysis; format: physicochemical; conditions: pH 1.2, 12 h; summary of the method: as §1
A-431 [17] = assay: Antitumor activity against human A431 cells xenografted in nude CD1 mouse assessed as tumor volume inhibition at 35 mg/kg, ip administered qd 3 times per week for 2 weeks relative to control; format: functional; conditions: A-431, ip, 336 h, route intraperitoneal, read-out: TGI
Summary of the method: (§3)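 A431 epidermoid carcinoma cells (5 × 10⁶) from in vitro culture were injected s.c. into the right flank of CD1 nude mice on day 0, with 8 mice per group. Dosing began on day 3, at tumors of about 50 mm³, on a qdx3/wx2w schedule. Vehicle was 10% DMSO, 9% HPBCD and 14.4% PEG1000 in water. Tumor diameters were measured twice weekly by caliper, and TVI% was taken versus the vehicle group (Mann–Whitney).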

Mus musculus [18] = assay: Toxicity in nude CD1 mouse xenografted with human A431 cells assessed as body weight loss at 35 mg/kg, ip administered qd 3 times per week for 2 weeks; format: organism-based, A-431; parameters: dose 35 mg/kg, route intraperitoneal; conditions: in vivo, 336 h
Summary of the method: (§4)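 CD1 nude mice bore s.c. A431 xenografts (5 × 10⁶ cells, right flank, 8 mice per group). Dosing started on day 3 on a qdx3/wx2w schedule, in vehicle of 10% DMSO, 9% HPBCD and 14.4% PEG1000 in water. Mice were weighed daily, and BWL% = 100 − (mean body weight day x / mean body weight day 1 × 100), with day 1 the first treatment day. The maximum BWL is reported.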

A-431 [19] = assay: Antitumor activity against human A431 cells xenografted in nude CD1 mouse assessed as tumor volume inhibition at 35 mg/kg, po administered qd 3 times per week for 2 weeks relative to control; format: functional; conditions: A-431, 336 h, read-out: TGI; summary of the method: as §3
Mus musculus [20] = assay: Toxicity in nude CD1 mouse xenografted with human A431 cells assessed as body weight loss at 35 mg/kg, po administered qd 3 times per week for 2 weeks; format: organism-based, A-431; parameters: dose 35 mg/kg, route oral; conditions: in vivo, 336 h; summary of the method: as §4

Row | SMILES | remaining at 24 h [1] [%] | inhibition in vivo at 37 mg/kg (A-431 [2]) [%] | Activity (Mus musculus [3]) [%] | IC50 (A-431 [4]) [nM] | inhibition in vivo at 18 mg/kg (NCI-H460 [5]) [%] | Activity (Mus musculus [6]) [%] | remaining at 3 h [7] [%] | remaining at 6 h [8] [%] | remaining at 24 h [9] [%] | Activity (Mus musculus [10]) [%] | solubility [11] | IC50 (NCI-H460 [12]) [nM] | inhibition in vivo at 10 mg/kg (A-431 [13]) [%] | remaining at 6 h [14] [%] | MTD at 336 h [15] [mg/kg] | Stability [16] | inhibition in vivo at 35 mg/kg (A-431 [17]) [%] | Activity (Mus musculus [18]) [%] | inhibition in vivo at 35 mg/kg (A-431 [19]) [%] | Activity (Mus musculus [20]) [%]
1 | O=C(O)/C=C/c1ccc(-c2ccc(OC(=O)CCCN3CCOCC3)c(C34CC5CC(CC(C5)C3)C4)c2)cc1 | 88 | 59 | 18 | 340 | 37 | 0 | > 99 | 99 | 90 | 10 | Insoluble | 220 | 34 | 99 | 18 | Stable |  |  |  | 
2 | Cl.NCCCCNC(=O)Oc1ccc(-c2ccc(/C=C/C(=O)O)cc2)cc1C12CC3CC(CC(C3)C1)C2 | > 99 |  |  | 3400 |  |  | > 99 |  | > 99 |  | Insoluble | 2600 |  |  |  | Stable | 1 | 6 | 0 | 3
